In brackets after ≈: the same amount, converted by molar mass.
What was measured:
Coxsackievirus [1] = experiment: Lowest concentration to reduce viral effect by 50% or more against coxsackie virus A21; format: functional
Outline: (§1)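 HeLa monolayers were seeded at (1.0-1.3) × 10^5 cells/well, grown 24 h at 36 °C in 5% CO2 to 60–75% cover, then refed with maintenance medium (1-2% heat-inactivated FCS) containing two-fold serial compound dilutions made from a 200 μg/mL stock in Me2SO/medium, with final Me2SO ≤0.1%. Cells were challenged with 10-100 TCID50 virus, and CPE was read microscopically at 48 and 72 h. MIC50 was the lowest concentration giving ≥50% CPE reduction versus virus control. Cytotoxicity was the lowest concentration causing cell death, a growth change or a morphology change in uninfected cultures.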

Enterovirus [2] = experiment: Lowest concentration to reduce viral effect by 50% or more against Rhinovirus (RV)-2; format: functional; outline: as §1
HeLa = experiment: Cytotoxicity concentration in HeLa cells; format: cell-based; details: human; outline: as §1
Enterovirus [3] = experiment: Lowest concentration to reduce viral effect by 50% or more against Rhinovirus (RV)-1A; format: functional; outline: as §1
Enterovirus [4] = experiment: Ratio of the MIC50 of 6-(4-Nitro-phenoxy)-nicotinonitrile compared to compound obtained in the same test for Rhinovirus (RV)-2; format: functional
Outline: (§2)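 Relative activity was calculated as the MIC50 of the positive control 5-cyano-2-(4-nitrophenoxy)pyridine divided by the MIC50 of the test compound. Both were measured in parallel in the same HeLa CPE test (48/72 h microscopic reading) against RV-1A, RV-2 or coxsackievirus A21.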

Coxsackievirus [5] = experiment: Ratio of the MIC50 of 6-(4-Nitro-phenoxy)-nicotinonitrile compared to compound obtained in the same test for coxsackie A21; format: functional; outline: as §2
Enterovirus [6] = experiment: Ratio of the MIC50 of 6-(4-Nitro-phenoxy)-nicotinonitrile compared to compound obtained in the same test for Rhinovirus (RV)-1A; format: functional; outline: as §2

MIC50 (Coxsackievirus [1]) [µM]	MIC50 (Enterovirus [2]) [µM]	MIC50 (Enterovirus [3]) [µM]	Structure (SMILES)	Toxicity (HeLa) [µM]	Relative activity (Enterovirus [4])	Relative activity (Coxsackievirus [5])	Relative activity (Enterovirus [6])
16.2 (≈ 5.01 µg/mL)	16.2 (≈ 5.01 µg/mL)		N#Cc1cc(Oc2ccc(Cl)c(Cl)c2)ccc1[N+](=O)[O-]	162	1.2	1.2	
1 (≈ 0.299 µg/mL)	> 334	> 334	N#Cc1cc(Cl)ccc1Oc1ccc(Cl)c(Cl)c1	> 334		5.2	
10.3 (≈ 3.09 µg/mL)	20.7 (≈ 6.22 µg/mL)	> 167	COc1ccc(Oc2ccc([N+](=O)[O-])cc2C#N)cc1OC	> 167	0.63	1.3	
9.1 (≈ 2.49 µg/mL)	45.6 (≈ 12.5 µg/mL)	22.8 (≈ 6.24 µg/mL)	Clc1ccc(Oc2ccc(Cl)c(Cl)c2)cc1	91		1.4	2.3
2.2 (≈ 0.614 µg/mL)	9 (≈ 2.51 µg/mL)	4.5 (≈ 1.26 µg/mL)	N#Cc1cc(N)ccc1Oc1ccc(Cl)c(Cl)c1	9		11.8	
18.7 (≈ 6.21 µg/mL)	18.7 (≈ 6.21 µg/mL)	15 (≈ 4.98 µg/mL)	CS(=O)(=O)c1ccc(Oc2ccc(Cl)c(Cl)c2)c(N)c1	19			
> 267	16.7 (≈ 6.05 µg/mL)	> 267	CS(=O)(=O)c1ccc(Oc2ccc(Cl)c(Cl)c2)c([N+](=O)[O-])c1	> 267	3.1		
83 (≈ 25.1 µg/mL)	4 (≈ 1.21 µg/mL)	2 (≈ 0.604 µg/mL)	C[S+]([O-])c1ccc(Oc2ccc(Cl)c(Cl)c2)nc1 (stereo not drawn)	83	3.3		6.5
19 (≈ 6.25 µg/mL)	> 304	> 304	O=[N+]([O-])c1ccc(Oc2ccc(Cl)c(Cl)c2)c([N+](=O)[O-])c1	19			
23.7 (≈ 6.26 µg/mL)	> 379	> 379	N#Cc1ccccc1Oc1ccc(Cl)c(Cl)c1	379		1.1	
10.7 (≈ 3.09 µg/mL)	10.7 (≈ 3.09 µg/mL)	> 173	N#Cc1ccc(Oc2ccc(Cl)c(Cl)c2)c(C#N)c1	> 173	2.4	3.1	
> 292	18.3 (≈ 6.26 µg/mL)	> 292	CS(=O)(=O)c1ccc(Oc2ccc(Cl)c(Cl)c2)c(C#N)c1	292	2.8		
98 (≈ 25 µg/mL)		5 (≈ 1.28 µg/mL)	Nc1ccc(Oc2ccc(Cl)c(Cl)c2)nc1	88			4.1
15.6 (≈ 5.01 µg/mL)	3.7 (≈ 1.19 µg/mL)	3.7 (≈ 1.19 µg/mL)	CC(=O)Nc1ccc(Oc2ccc(Cl)c(Cl)c2)c(C#N)c1	62	3.5	1.7	3.5
> 151		15.7 (≈ 5.2 µg/mL)	Cc1cc(Oc2ccc(Cl)c(Cl)c2)ccc1S(C)(=O)=O	> 151	1.4		1.7
23.5 (≈ 6.23 µg/mL)	> 378	94 (≈ 24.9 µg/mL)	N#Cc1cccc(Oc2ccc(Cl)c(Cl)c2)n1	378		0.91	0.28
	2.2 (≈ 0.619 µg/mL)	2.2 (≈ 0.619 µg/mL)	CC(=O)c1ccc(Oc2ccc(Cl)c(Cl)c2)cc1	49	11.8		11.8

The remaining lines, values behind:

Structure (SMILES)	MIC50 (Coxsackievirus [1]) [µM]	MIC50 (Enterovirus [2]) [µM]	MIC50 (Enterovirus [3]) [µM]	Toxicity (HeLa) [µM]	Relative activity (Enterovirus [4])	Relative activity (Coxsackievirus [5])	Relative activity (Enterovirus [6])
COc1ccccc1Oc1ccc([N+](=O)[O-])cc1C#N	18.5 (≈ 5 µg/mL)	9.2 (≈ 2.49 µg/mL)	9.2 (≈ 2.49 µg/mL)	18.5			
CC(=O)c1ccc(Oc2ccc(C#N)cn2)cc1	53 (≈ 12.6 µg/mL)		210 (≈ 50 µg/mL)	420		0.02	
CS(=O)(=O)c1ccc(Oc2ccccc2Cl)cc1	11 (≈ 3.11 µg/mL)	44.2 (≈ 12.5 µg/mL)	88 (≈ 24.9 µg/mL)	88		1.2	
N#Cc1ccc(Oc2ccccc2)nc1	64 (≈ 12.6 µg/mL)		64 (≈ 12.6 µg/mL)	676		0.81	0.4
CS(=O)(=O)c1ccc(Oc2ccc([N+](=O)[O-])cc2C#N)cc1	2 (≈ 0.637 µg/mL)	39.3 (≈ 12.5 µg/mL)	> 314	> 314	1.3	2.6	
O=S(=O)(c1ccc(Oc2ccc(Cl)c(Cl)c2)cc1)C(F)(F)F		16.8 (≈ 6.24 µg/mL)	33.7 (≈ 12.5 µg/mL)	> 135	1.5		0.39
CC(=O)c1ccc(Oc2ccc(S(C)(=O)=O)cc2)cc1	17.2 (≈ 4.99 µg/mL)	8.6 (≈ 2.5 µg/mL)	86.2 (≈ 25 µg/mL)	172	3	0.769	
CS(=O)(=O)c1ccc(Oc2cccc(Cl)c2)cc1	22.1 (≈ 6.25 µg/mL)	22.1 (≈ 6.25 µg/mL)		88	1.2	0.59	
O=S(=O)(O)c1ccc(Oc2ccc(Cl)c(Cl)c2)nc1	312 (≈ 99.9 µg/mL)	> 312	20 (≈ 6.4 µg/mL)	312			1.3
CS(=O)(=O)c1ccnc(Oc2ccc(Cl)c(Cl)c2)c1	5 (≈ 1.59 µg/mL)	79 (≈ 25.1 µg/mL)	79 (≈ 25.1 µg/mL)	157		10.4	
CS(=O)(=O)c1ccc(Oc2ccc(C(=O)c3ccccc3)cc2)cc1	0.88 (≈ 0.31 µg/mL)	142 (≈ 50 µg/mL)	> 284	> 284		5.9	
N#Cc1cc([N+](=O)[O-])ccc1Oc1ccccc1C(F)(F)F	32 (≈ 9.86 µg/mL)	3.9 (≈ 1.2 µg/mL)	> 324	32	3.3		
N#Cc1cc([N+](=O)[O-])ccc1Oc1ccc(C(=O)c2ccccc2)cc1	36.3 (≈ 12.5 µg/mL)	> 291	> 291	> 291		1.4	
CS(=O)(=O)c1cccnc1Oc1ccc(Cl)c(Cl)c1	157 (≈ 50 µg/mL)	157 (≈ 50 µg/mL)	79 (≈ 25.1 µg/mL)	157			
O=S(=O)(c1ccccc1)c1ccc(Oc2ccc(Cl)c(Cl)c2)cc1	1.6 (≈ 0.607 µg/mL)	1.6 (≈ 0.607 µg/mL)	1.6 (≈ 0.607 µg/mL)	3.3			
CS(=O)(=O)c1ccc(Oc2ccc(O)cc2)cc1	> 189	94.7 (≈ 25 µg/mL)	94.7 (≈ 25 µg/mL)	95			
CSc1ccc(Oc2ccc([N+](=O)[O-])cc2C#N)cc1	0.87 (≈ 0.249 µg/mL)	21.8 (≈ 6.24 µg/mL)	> 350	350	2.4	6	
CS(=O)(=O)c1ccc(Oc2ccc(C#N)cc2)cc1	11.4 (≈ 3.12 µg/mL)	45.8 (≈ 12.5 µg/mL)		183	0.56	2.3	
N#Cc1ccc(Oc2ccc(F)cc2)nc1	69 (≈ 14.8 µg/mL)		34 (≈ 7.28 µg/mL)	250		1.7	3.3
CS(=O)(=O)c1cccc(Oc2ccc(Cl)c(Cl)c2)n1	157 (≈ 50 µg/mL)	39 (≈ 12.4 µg/mL)	10 (≈ 3.18 µg/mL)	157	0.66		2.6

— ChEMBL document CHEMBL1123507, “Antipicornavirus activity of substituted phenoxybenzenes and phenoxypyridines” (J Med Chem, 1986)
